Source: PubChem
EBV gp42 block = Epstein-Barr virus gp42 inhibitors, primary screen, biochemical, uHTS, fluorescence polarization; AID 1085, 2008; Fluorescence polarization binding assay, mP read-out; 0.42% of 220,000 active; inhibition, % (tested at 21.74 µM); in the data active = inhibition above about 50%
Target sequence (Q1HVG2 whole entry, looked up): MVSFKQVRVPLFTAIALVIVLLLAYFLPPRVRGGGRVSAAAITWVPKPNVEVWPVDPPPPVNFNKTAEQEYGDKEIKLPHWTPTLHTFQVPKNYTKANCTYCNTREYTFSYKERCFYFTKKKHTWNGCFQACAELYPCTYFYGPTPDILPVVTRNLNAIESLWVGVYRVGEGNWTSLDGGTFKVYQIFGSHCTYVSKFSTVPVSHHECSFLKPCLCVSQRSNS
GRIN3A LBD mod = binders of NR3A ligand-binding domain, primary screen, biophysical, differential scanning fluorimetry, uHTS; NR3A LBD differential scanning fluorimetry, Tm shift; 0% = protein alone, 100% = glycine-bound protein; 2.5% of 340,000 active; Tm shift relative to glycine control, % at 25 µM; Glutamate receptor ionotropic, NMDA 3A (GRIN3A) ligand-binding domain;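 active = melting temperature shift of at least 10% of the positive control shift, at one fixed dose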
WT yeast gro inh = growth inhibition of WT strain, primary screen, mitochondrial fusion inhibitor project, WT and mutant strains, chemical genetic. mitochondrial fusion phenotypic screen. inhibition, % at 10 µM. 2.1% of 190,000 active; in the data active = inhibition above about 58%; tested in S. cerevisiae
CHOP inh = inhibitors of CHOP promoter induction, primary screen, cell-based, unfolded protein response, luciferase reporter. CHO-K1 CHOP-promoter luciferase, tunicamycin-induced, 15-18 h. inhibition, % at 10 µM. 3.8% of 220,000 active;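 active = compounds that reduced the stress-induced luciferase reporter signal by more than about 70% of percent inhibition, limit read from the data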;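 also: 0% = tunicamycin plus vehicle and 100% = wells without tunicamycin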
TbMetRS inhib = T. brucei MetRS inhibitors, primary screen, biochemical, luminescence. methionyl-tRNA synthetase (Trypanosoma brucei brucei). purified T. brucei MetRS, ATP depletion, Kinase-Glo luminescence. inhibition, % at 11.9 µM. 0.4% of 360,000 active. AID 624268, 2012;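 active = inhibition above a per-plate cutoff of the control wells' mean inhibition plus 3 SD, cut at about 5.5% in these data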;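 also: 0% = DMSO wells median and 100% = median of wells with control inhibitor compound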
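Test system – parasite MetRS enzyme · Reagent – substrates ATP, L-methionine and bulk Escherichia coli tRNA · Doses – 11.9 µM compound single dose, 0.9% DMSO · Times – 15 min enzyme-compound preincubation, 2 h reaction, 10 min detection, 25 °C · Signal – Kinase-Glo luminescence, ATP depletion format · Controls – DMSO-only wells as low control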
MPTP inh = mitochondrial permeability transition pore inhibitors, primary screen, biochemical, isolated mouse mitochondria, absorbance; 1.4% of 360,000 active; inhibition, % at 10 µM; Ca2+ swelling absorbance, 30 min;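 active = inhibition of 50% or more, scaled per plate between neutral and stimulator controls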;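 also: 0% = DMSO wells given calcium and 100% = 1 mM EGTA wells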
CHOP inh conf = retest of CHOP induction inhibitors, confirmation, cell-based | shares compounds with CHOP inh | CHO-CHOP promoter luciferase reporter, tunicamycin-induced, luminescence | inhibition, % at 10 µM | 45% of 2,100 active;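 active = mean of three repeat readings of reporter signal inhibition above a set limit, cut at about 70% in these data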;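 also: 0% = tunicamycin plus vehicle and 100% = wells lacking tunicamycin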
Active calls of the source: *; / = no result given. Shown are actives, neighbours in structure and some others; about 6.4% of the full set was active somewhere.

SMILES	EBV gp42 block	GRIN3A LBD mod	WT yeast gro inh	CHOP inh	TbMetRS inhib	MPTP inh	CHOP inh conf
CCOC(=O)COc1ccc(/C=C/[N+](=O)[O-])c(OCC(=O)OCC)c1	-11.3	0.3	13.9	111.4*	-0.2	-0.4	-95.5
O=[N+]([O-])c1ccc(O)c(/C=N/Nc2ccccn2)c1	5.2	-6.4	19.3	105.1*	-0.7	3.9	10.9
O=C(N/N=C/C(Br)=C/c1ccccc1)c1cc(-c2ccco2)[nH]n1	-12.0	22.2*	39.8	103.3*	-0.3	-7.6	8.2
C/C(Nc1ccccc1C(F)(F)F)=C1/CCOC1=O	-3.7	-0.2	-18.4	20.6	-1.1	-0.1	/
CC(C)Cn1c2c(c(O)c(C(=O)Nc3nccs3)c1=O)CCCC2	-34.3	-2.1	35.4	12.1	-0.4	-9.1	/
O=C(c1ccco1)N1CCN(C(=O)c2cccc3c2C(=O)N(Cc2cccnc2)C3)CC1	-5.6	1.0	-9.6	-10.6	-0.5	-0.7	/
COc1ccccc1-c1nnc(NC(=O)c2ccc(S(=O)(=O)N(C)Cc3ccccc3)cc2)o1	-9.9	0.3	-17.7	97.3*	/	/	97.1*
O=c1[nH][nH]c(-c2ccccc2)c1C=Nc1ccc(C(F)(F)F)cc1	-11.2	0.0	-0.9	0.2	-0.6	2.3	/
Cc1[nH]c2ccccc2c1/C=N/NC(=O)C1CC1(c1ccccc1)c1ccccc1 (stereo not given)	-53.6	12.0*	83.7*	106.1*	0.7	4.8	100.9*
COCC(=O)n1nc(-c2ccccc2)nc1NCc1ccccc1	-17.1	1.3	11.8	26.9	-0.8	-0.5	/
CCCOc1ccc(N2C(=O)CC(NNC(=O)c3ccc(COc4ccccc4)o3)C2=O)cc1 (stereo not given)	-11.0	-1.5	6.4	101.6*	0.4	0.6	19.3
COC(=O)c1cc2sc(Cl)cc2n1CC(=O)Nc1cccc(SC)c1	-9.9	15.4*	23.6	99.1*	0.2	48.0	-3.4
CCCn1nnnc1SCC(=O)N1CCCc2ccccc21	8.5	1.0	-15.8	11.1	-0.3	-1.1	/
Nc1cc(Cl)ccc1Oc1ccc(Cl)cc1	-3.5	0.6	-16.1	96.1*	-0.3	0.7	134.1*
COc1ccc(/C=C/C(=O)NC(=S)NNC(=O)Cc2cccs2)cc1	-18.3	-16.6	8.8	109.9*	-1.1	7.6	44.6
O=C(Cc1cccs1)N=Nc1c(O)[nH]c2ccc(Br)cc12	-10.5	-2.7	/	-7.2	0.7	6.3	/
CCCN1C=CC(=C2C(=O)c3ccccc3C2=O)C=C1	-0.1	1.0	54.8	103.2*	-5.2	-1.5	125.5*
CCc1cc(-c2n[nH]c(C)c2Oc2ccc(C(C)C)cc2)c(O)cc1O	-6.6	32.3*	86.0*	112.7*	0.0	32.3	114.3*
COc1ccc(Oc2cccc(Cl)c2CNC(=O)CSCC(=O)O)cc1	-9.1	-0.2	/	14.7	0.2	4.6	/
O=C(CCC(=O)c1ccc(Br)cc1)Nc1cccc(C(F)(F)F)c1	1.2	-3.8	24.7	108.0*	0.4	-14.0	-4.1
O=C(CCN1C(=O)c2ccccc2C1=O)C1=NN[C@@H]2C(=O)N(c3cccc(Cl)c3)C(=O)[C@H]12	1.2	-24.9	1.5	-14.7	-0.3	0.7	/
CCN1/C(=C/C=C/C=C/c2sc3ccccc3[n+]2CC)Sc2ccccc21	30.8	/	85.8	104.3*	/	/	119.4*
COC(=O)c1sc(NC(=O)COc2cccc(C)c2)nc1C	21.1	3.1	4.2	-8.3	-1.0	-0.5	/
C=C(C)COc1ccc(-c2n[nH]c(C)c2Oc2ccccc2OC)c(O)c1	25.2	8.9	10.5	106.9*	-0.3	6.8	114.8*
CC(=O)c1ccc(NS(=O)(=O)c2ccc([N+](=O)[O-])cc2)cc1	/	-3.4	/	/	-0.2	-0.7	/
SMILES	EBV gp42 block	GRIN3A LBD mod	WT yeast gro inh	CHOP inh	TbMetRS inhib	MPTP inh	CHOP inh conf
Cc1ccc(-c2n[nH]c(=S)n2/N=C/c2c(C)nn(-c3ccccc3)c2C)cc1	2.6	-23.8	-0.7	108.7*	-0.2	2.8	36.6
COc1ccccc1-c1cc(C(F)(F)F)nc(S(=O)(=O)CCCC(=O)Nc2cc(C)on2)n1	-20.3	4.9	18.2	107.9*	-0.1	-3.1	124.7*
CCN1C=CC(=C2C(=O)c3ccccc3C2=O)C=C1	-16.6	-2.3	33.2	99.7*	-5.8	0.0	115.1*
CN1/C(=C\C=O)C(C)(C)c2ccccc21	-6.9	-1.6	8.4	12.0	-0.7	1.3	/
Cc1cc(S(=O)(=O)ON2C(=O)c3ccccc3C2=O)ccc1F	/	1.1	/	/	0.1	0.6	/
CCCn1c(=S)[nH]c2cc(C(=O)N3CCc4ccccc4C3)ccc2c1=O	-2.7	-1.8	2.2	101.9*	3.0	4.9	14.2
CC1=NN(c2nc(-c3ccc(C)cc3)cs2)C(=O)C1N=Nc1ccccc1O (stereo not given)	-13.1	10.6*	5.8	106.5*	-0.6	5.8	76.8*
COc1cc(OC)cc(-c2c(Sc3ccccc3)c3cc(-c4ccc(OC)nc4)ccc3n2C)c1	/	/	/	/	-0.2	1.0	/
CCC(C)Sc1nc2c(c(=O)[nH]c(=O)n2C)n1Cc1ccc(Cl)cc1 (stereo not given)	-11.0	2.2	13.1	97.9*	-1.7	1.0	103.0*
CCc1nnc(NC(=O)c2sc3nc4c(cc3c2N)CCCCCC4)s1	-2.7	-5.7	5.6	104.6*	0.4	4.5	1.9
CC(C)CCn1c(=O)c(C(=O)N/N=C/c2cccc(F)c2)c(O)c2ccccc21	-15.4	-0.1	17.4	105.6*	-0.1	32.1	90.1*
NNC(=O)COc1ncn(-c2ccccc2)n1	-18.1	0.0	-2.2	22.6	-0.4	0.0	/
CC(C)c1ccc(OC(=O)c2cccc(S(=O)(=O)N3CCN(C)CC3)c2)cc1	/	-1.0	/	/	-0.7	1.4	/
O=C(O)c1cccc(N/N=C/c2ccc(F)c(F)c2)c1	-10.1	0.1	-5.2	15.9	1.9	-1.6	/
O=C(N/N=C/c1ccc(Cl)c([N+](=O)[O-])c1)C1CC1	3.9	-1.5	17.4	3.8	-0.1	1.6	/
Cc1nn(-c2ccccc2)c2c1C(c1ccc(F)cc1F)C(C#N)=C(N)O2 (stereo not given)	1.0	-2.5	-11.7	99.5*	-0.4	19.9	17.3
C=C(C)CN(CC)C(=O)CC1C(=O)NCCN1CC(C)(C)C (stereo not given)	-8.6	0.2	/	8.6	-0.5	-0.4	/
CCN(C(=O)c1cc2c(=O)[nH]c3ccc(C)cc3c2s1)c1cccc(C)c1	-4.8	-1.6	/	97.8*	-0.2	0.2	18.2
